Laboratory results reported in ChEMBL document CHEMBL2311527, “Synthesis of cembranoid analogues and evaluation of their potential as quorum sensing inhibitors” (Bioorg Med Chem, 2013).
Active and inactive are the calls of the source. The calls are words filed in the database; no cut-off is given here.

What follows are compounds tested on Chromobacterium violaceum (assay: Antibacterial activity against Chromobacterium violaceum ATCC 31532 assessed as growth inhibition at 2.5 to 30 ug/disk after 48 hrs by NCCLS disk diffusion method).
Type: functional, organism-based

**Q.** With C=C(C)[C@@H]1CC[C@@H](C)[C@H](OC(C)=O)CC[C@H](C)CC(=O)C[C@@H](C)[C@H](OC(C)=O)C1 as the compound, how does the “growth inhibition (GI)” value read?
**A.** Its value is “inactive”.

**Q.** For C=C(C)[C@@H]1CC[C@@H](C)[C@H](O)CC[C@H](C)CC2(O)C[C@@H](C)[C@@H](C1)O2, which “growth inhibition (GI)” value is on record?
**A.** The value was “inactive”.

What follows are compounds tested on Chromobacterium violaceum (assay: Inhibition of quorum sensing system in Chromobacterium violaceum ATCC 31532 assessed as inhibition of violacein pigment production measured per disk after 48 hrs by NCCLS disk diffusion method).
Procedure, shortened: (§1)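 Sterile 5.2 mm filter-paper disks were loaded with 30.0, 15.0, 7.5, 5.0 and 2.5 per disk from MeOH solutions and air-dried for 1 h. They were placed on trypticase soy agar spread with C. violaceum broth culture (10^6 cfu/mL, 0.5 McFarland) and incubated 48 h at 26 °C. The endpoint was the minimum amount per disk giving a colourless, opaque but viable halo, meaning violacein loss without growth inhibition. Kojic acid and Cu2O served as positive controls.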

**Q.** With C=C(C)[C@@H]1CC[C@@H](C)C(=O)CC[C@H](C)CC(=O)C[C@@H](C)[C@H](OC(C)=O)C1 as the compound, how does the INH read?
**A.** The INH was 7.5 µg.

**Q.** For C=C(C)[C@H]1CC/C(C)=C/CC[C@](C)(O)[C@H](O)CC/C(COC(C)=O)=C/[C@@H]1O, which INH is on record?
**A.** Its INH is 7.5 µg.

**Q.** How did the INH turn out when C=C(C)[C@H]1CC/C(C)=C/CC[C@@]2(C)O[C@H]1/C=C(\CO)CC[C@H]2O was run?
**A.** Its INH is 30 µg.

**Q.** Which INH does the source give for C=C1CC/C=C(\C)CC[C@H](C(=C)C)[C@@H](O)/C=C(\COC(C)=O)CC[C@H]1O here?
**A.** The INH was 7.5 µg.

**Q.** For C=C1CC/C=C(\C)CC[C@H](C(=C)C)[C@@H](OC(C)=O)/C=C(/COC(C)=O)CC[C@H]1O, which INH is on record?
**A.** The INH was 7.5 µg.

**Q.** With C=C(C)[C@H]1C[C@H](O)/C(C)=C/CC[C@@]2(C)O[C@@H]2CC/C(COC(C)=O)=C/[C@@H]1O as the compound, how does the INH read?
**A.** The INH was 30 µg.

**Q.** With O=c1cc(CO)occ1O as the compound, how does the INH read?
**A.** Its INH is 90 µg.

**Q.** With C=C(C)[C@@H]1CC[C@@H](C)[C@H](OC(C)=O)CC[C@H](C)CC(=O)C[C@@H](C)[C@H](OC(C)=O)C1 as the compound, how does the INH read?
**A.** Its INH is 30 µg.

**Q.** How did the INH turn out when C=C(C)[C@H]1CC/C(C)=C/C/C=C(\C)[C@H](O)CC/C(COC(C)=O)=C\[C@@H]1OC(C)=O was run?
**A.** Its INH is 2.5 µg.

**Q.** For C=C(C)[C@H]1CC/C(C)=C/CC[C@@](C)(Cl)[C@H](O)CC/C(COC(C)=O)=C/[C@@H]1O, which INH is on record?
**A.** The INH was 7.5 µg.

**Q.** C=C(C)[C@@H]1CC[C@@H](C)[C@H](OC(C)=O)CC[C@@H](C)CC(=O)C[C@@H](C)[C@H](OC(C)=O)C1 was tested. Which INH did it give?
**A.** The INH was 15 µg.

**Q.** Which INH does the source give for C=C(C)[C@H]1CC/C(C)=C/C/C=C(/C)[C@@H](O)CC/C(COC(C)=O)=C\[C@@H]1OC(C)=O here?
**A.** The INH was 7.5 µg.

**Q.** C=C(C)[C@@H]1CC[C@@H](C)[C@H](O)CC[C@H](C)CC(=O)C[C@@H](C)[C@H](O)C1 was tested. Which INH did it give?
**A.** The INH was 7.5 µg.

**Q.** C=C(C)[C@H]1CC/C(C)=C/CC[C@@](C)(Cl)[C@H](O)CC/C(CO)=C/[C@@H]1O was tested. Which INH did it give?
**A.** The INH was 30 µg.

**Q.** How did the INH turn out when C=C(C)[C@@H]1CC[C@@H](C)[C@H](O)CC[C@H](C)CC2(O)C[C@@H](C)[C@@H](C1)O2 was run?
**A.** Its INH is 7.5 µg.

**Q.** C=C(C)[C@H]1CC/C(C)=C/CCC(C)(C=O)CC/C(COC(C)=O)=C/[C@@H]1O (stereo not given in full) was tested. Which INH did it give?
**A.** Its INH is 7.5 µg.

These compounds were tested on Chromobacterium violaceum (assay: Inhibition of quorum sensing system in Chromobacterium violaceum ATCC 31532 assessed as inhibition of violacein pigment production at 30 ug/disk after 48 hrs by NCCLS disk diffusion method).
Procedure, shortened: as §1

**Q.** C=C(C)[C@@H]1C/C=C(/COC(C)=O)CC[C@H]2O[C@]2(C)CC/C=C(\C)CC1 was tested. Which inhibition did it give?
**A.** Its inhibition is “inactive”.

**Q.** How did the inhibition turn out when C=C(C)[C@H]1CC/C(C)=C/C/C=C(/C)[C@H](O)CC/C(COC(C)=O)=C/[C@@H]1O was run?
**A.** The inhibition was “inactive”.

**Q.** For C=C(C)[C@H]1CC/C(C)=C/CC[C@@]2(C)O[C@@H]2CC/C(COC(C)=O)=C\[C@@H]1O, which inhibition is on record?
**A.** The inhibition was “inactive”.

**Q.** Which inhibition does the source give for C=C(C)[C@@H]1C/C=C(\COC(C)=O)CC[C@@H](O)C(=C)CC/C=C(\C)CC1 here?
**A.** Its inhibition is “inactive”.

**Q.** For C=C(C)[C@@H]1CC[C@@H](C)[C@H](O)CC[C@@H](C)CC2(O)C[C@@H](C)[C@@H](C1)O2, which inhibition is on record?
**A.** The inhibition was “inactive”.

**Q.** How did the inhibition turn out when C=C(C)[C@H]1CC/C(C)=C/CC[C@@]2(C)O[C@@H]2CCC(C=O)=CC1=O was run?
**A.** Its inhibition is “inactive”.

**Q.** With C=C(C)[C@@H]1C/C=C(\COC(C)=O)CC[C@@H](O)[C@](C)(Cl)CC/C=C(\C)CC1 as the compound, how does the inhibition read?
**A.** The inhibition was “inactive”.

**Q.** Which inhibition does the source give for C=C(C)[C@H]1CC/C(C)=C/CC[C@@]2(C)O[C@@H]2CC/C(COC(C)=O)=C\[C@@H]1OC(C)=O here?
**A.** The inhibition was “inactive”.

**Q.** How did the inhibition turn out when C=C(C)[C@H]1CC/C(C)=C/CC[C@@]2(C)O[C@@H]2CC/C(C=O)=C/[C@@H]1O was run?
**A.** The inhibition was “inactive”.

**Q.** With C=C(C)[C@H]1CC/C(C)=C/CC[C@]2(C)O[C@H]1/C=C(\COC(C)=O)CC[C@H]2O as the compound, how does the inhibition read?
**A.** The inhibition was “inactive”.

**Q.** C=C(C)[C@H]1CC/C(C)=C/CC[C@@]2(C)O[C@@H]2CC/C(CO)=C\[C@@H]1O was tested. Which inhibition did it give?
**A.** Its inhibition is “inactive”.

**Q.** How did the inhibition turn out when C=C(C)[C@H]1CC/C(C)=C/CC[C@@](C)(Cl)[C@H](O)CC/C(COC(C)=O)=C\[C@@H]1OC(C)=O was run?
**A.** Its inhibition is “inactive”.

**Q.** With C=C(C)[C@H]1CC/C(C)=C/CC[C@@](C)(O)[C@@H]2CC/C(=C/[C@@H]1O)CO2 as the compound, how does the inhibition read?
**A.** Its inhibition is “inactive”.

**Q.** How did the inhibition turn out when C=C(C)[C@H]1CC/C(C)=C/CC[C@@](C)(O)[C@H](O)CC/C(CO)=C/[C@@H]1O was run?
**A.** Its inhibition is “inactive”.

**Q.** Which inhibition does the source give for C=C(C)[C@@H]1C/C=C(\COC(C)=O)CC[C@@H](O)/C(C)=C\C/C=C(\C)CC1 here?
**A.** The inhibition was “inactive”.

**Q.** Which inhibition does the source give for C=C(C)[C@@H]1CC[C@@H](C)[C@H](O)CC[C@@H](C)CC(=O)C[C@@H](C)[C@H](O)C1 here?
**A.** Its inhibition is “inactive”.

**Q.** With C=C(C)[C@H]1CC[C@@](C)(I)[C@H]2CC[C@@](C)(O2)[C@@H](I)CC/C(COC(C)=O)=C/[C@@H]1O as the compound, how does the inhibition read?
**A.** The inhibition was “inactive”.

**Q.** How did the inhibition turn out when C=C(C)[C@@H]1CC[C@@H](C)C(=O)CC[C@H](C)CC(=O)C[C@@H](C)[C@H](O)C1 was run?
**A.** Its inhibition is “inactive”.

**Q.** With C=C(C)[C@H]1CC[C@@](C)(O)[C@H]2CCC(=C)[C@@H](CC/C(CO)=C/[C@@H]1O)O2 as the compound, how does the inhibition read?
**A.** The inhibition was “inactive”.

**Q.** With C=C(C)[C@H]1CC/C(C)=C/CCC(C)C(=O)CC/C(COC)=C/[C@@H]1O (stereo not given in full) as the compound, how does the inhibition read?
**A.** The inhibition was “inactive”.

**Q.** C=C(C)[C@@H]1CC[C@@H](C)C(=O)CC[C@H](C)CC2(O)C[C@@H](C)[C@@H](C1)O2 was tested. Which inhibition did it give?
**A.** The inhibition was “inactive”.

**Q.** For CC(=O)OCC12CC[C@H]3O[C@]3(C)CCC3OC3(C)CC[C@H]([C@]3(C)CO3)[C@@H](O)C1O2 (stereo not given in full), which inhibition is on record?
**A.** The inhibition was “inactive”.
